# Published values pooled from the literature.
# Lines come from different studies, so protocols differ.
# Target: Protein kinase C gamma type (PRKCG, Homo sapiens, UniProt P05129)
SMILES,test,setting,measurement,result
CCN(CC)CCNC(=O)c1c(C)[nH]c(/C=C2\C(=O)Nc3ccc(F)cc32)c1C,"enzyme activity, inhibitor",10 µM,inhibition,32%
CCOc1cc(-c2nncn2C)ccc1Nc1ncc2cc(C)nc(NCC(C)(C)C)c2n1,"enzyme activity, inhibitor, FRET",1 µM,inhibition,< 15%
O=C1NC(=O)c2cc(Nc3ccc(F)cc3)c(Nc3ccc(F)cc3)cc21,cell-free assay,0.5 µM,remaining signal,102%
Cc1sc(C(=O)NC2COC2)cc1-n1cc(NC(=O)Nc2c(F)cccc2Cl)cn1,"enzyme activity, inhibitor",10 µM,remaining activity,102%
CC(C)c1ccc(NC(=O)c2cccs2)c(-c2nc3ccccc3[nH]c2=O)c1,"enzyme activity, inhibitor",1 µM,activity vs control,106%
Cc1ccc(Nc2nccc(N(C)c3ccc4c(C)n(C)nc4c3)n2)cc1S(N)(=O)=O,"enzyme activity, inhibitor",10 µM,inhibition,45%
COc1cc2ncnc(Nc3ccc(Oc4ccccc4)cc3C)c2cc1OC,"enzyme activity, inhibitor",1 µM,inhibition,-3%
FC(F)(F)Oc1cccc(-c2cnc3ccc(-c4ccncc4)nn23)c1,"enzyme activity, inhibitor, radiometric",1 µM,activity vs control,96%
COc1cc(/C=C/C(=O)CC(=O)/C=C/c2ccc(O)c(OC)c2)ccc1O,"enzyme activity, inhibitor",1 µM,activity vs control,85%
CC(C)(O)[C@H]1CC[C@H](Nc2ccc3ncc(-c4cccc(C(F)(F)F)c4)n3n2)CC1,"enzyme activity, inhibitor",1 µM,remaining activity,99%
COc1cc(Nc2cnc(C#N)c(O[C@H](C)CN(C)C)n2)ncc1-c1cnn(C)c1,"enzyme activity, inhibitor, radiometric",10 µM,remaining activity,80%
CC(C)(C)c1nc(-c2cccc(NS(=O)(=O)c3c(F)cccc3F)c2F)c(-c2ccnc(N)n2)s1,"enzyme activity, inhibitor, radiometric",1 µM,remaining activity,102%
Cc1cnc(NC2CCOCC2)nc1-n1cnc(C(=O)NC(CN)c2cc(F)cc(Cl)c2)c1 (stereo not shown),"enzyme activity, inhibitor, radiometric",1 µM,remaining activity,85%
Cc1ccc(-n2nc(C(C)(C)C)cc2NC(=O)Nc2ccc(OCCN3CCOCC3)c3ccccc23)cc1,"enzyme activity, inhibitor",10 µM,inhibition,7%
CCCOc1ccc(OC)c(F)c1C(=O)c1ccc(C(=O)N[C@@H]2CNC[C@H]2NC(=O)c2ccc3[nH]ncc3c2)cc1,"enzyme activity, inhibitor",10 µM,remaining activity,73%
C[C@@H](N)[C@H]1CC[C@H](C(=O)Nc2ccncc2)CC1,"enzyme activity, inhibitor, TR-FRET",10 µM,inhibition,6.8%
